Measured values of several laboratories.
Protocols differ between the studies behind these lines.
blaNDM-1: Metallo-beta-lactamase type 2 (blaNDM-1, Klebsiella pneumoniae, UniProt C7C422)
HTR2C: 5-hydroxytryptamine receptor 2C (HTR2C, Homo sapiens, UniProt P28335)
HLA class I histocompatibility antigen, B alpha chain: HLA class I histocompatibility antigen, B alpha chain (Homo sapiens, UniProt P01889)

CSCC[C@H](NC(=O)[C@H](CCC(N)=O)NC(=O)[C@H](C)NC(=O)[C@H](CO)NC(=O)[C@@H](N)CO)C(=O)N[C@@H](CC(N)=O)C(=O)N[C@@H](CC(C)C)C(=O)N[C@@H](CC(N)=O)C(=O)N[C@H](C(=O)N[C@@H](Cc1ccccc1)C(=O)N[C@@H](CC(C)C)C(=O)N[C@@H](CC(N)=O)C(=O)O)[C@@H](C)O
IC50 (1-deoxy-D-xylulose-5-phosphate synthase (dxs, Deinococcus radiodurans, UniProt Q9RUB5); enzyme activity, inhibitor, absorbance; pH 7.6, with preincubation): 49 µM

C[C@H](N)[C@H](O)c1cccc(O)c1
IC50 (5-hydroxytryptamine receptor 2B (HTR2B, Homo sapiens, UniProt P41595); calcium signal, antagonist, fluorescence): 7.38 µM

CSCC[C@H](NC(=O)[C@H](Cc1c[nH]c2ccccc12)NC(=O)CNC(=O)[C@H](Cc1ccc(O)cc1)NC(=O)[C@H](C)NC(=O)[C@@H](CCC(=O)O)NC(=O)CN1CCN(CC(=O)O)CCN(CC(=O)O)CCN(CC(=O)O)CC1)C(=O)N[C@@H](CC(=O)O)C(=O)N(C)[C@@H](Cc1ccccc1)C(N)=O
IC50 (Gastrin/cholecystokinin type B receptor (CCKBR, Homo sapiens, UniProt P32239); ligand displacement, radioligand): 0.0404 µM

Fc1ccc(CC(c2ccccc2)N2CCCC2)cc1 (stereo not shown)
IC50 (Sigma intracellular receptor 2 (Tmem97, Rattus norvegicus, UniProt Q5U3Y7); ligand displacement, radioligand): > 10 µM

c1ccc(CNCc2ccccn2)nc1
IC50 (blaNDM-1; enzyme activity, inhibitor, fluorescence): 2.6 µM

CC(=O)c1cc(O)c2ccccc2c1O
IC50 (mRNA cap guanine-N(7) methyltransferase (RNMT, Homo sapiens, UniProt O43148); enzyme activity, inhibitor): 63.3 µM

CCCCCNC(=N)N/N=C/c1c[nH]c2ccc(OC)cc12
IC50 (HTR2C; ligand displacement, radioligand): 0.197 µM

COc1ncccc1-c1cnn2ccc(N3CCN(C(=O)OC(C)C)CC3)nc12
IC50 (BMP-2-inducible protein kinase (BMP2K, Homo sapiens, UniProt Q9NSY1); enzyme activity, inhibitor): 0.014 µM

CC(C)[C@H](NC(=O)[C@@H](NC(=O)[C@@H](NC(=O)[C@@H](NC(=O)[C@@H](NC(=O)[C@H](Cc1ccccc1)NC(=O)[C@H](CCC(=O)O)NC(=O)[C@@H](N)CC(=O)O)C(C)C)C(C)C)C(C)C)[C@@H](C)O)C(=O)O
IC50 (HLA class I histocompatibility antigen, B alpha chain; ligand displacement, radioligand): 52.8 µM

O=C(Cc1ccccc1)N[C@H](C(=O)O)[C@@H]1N=C(C(=O)O)C(CSC(C(=O)O)c2ccccc2)CS1 (stereo partly shown)
IC50 (blaNDM-1; enzyme activity, inhibitor, absorbance): > 100 µM

CC(C)[C@H](NC(=O)[C@@H](NC(=O)[C@H](CCCNC(=N)N)NC(=O)[C@H](C)NC(=O)[C@H](C)NC(=O)[C@H](CCC(=O)O)NC(=O)[C@H](CO)NC(=O)[C@H](C)NC(=O)[C@@H](N)Cc1ccccc1)C(C)C)C(=O)O
IC50 (HLA class I histocompatibility antigen, B alpha chain; ligand displacement, radioligand): 8.55 µM

COc1cc(CC(C)N)c(OC)cc1I (racemic)
IC50 (HTR2C; ligand displacement, radioligand): 0.00046 µM

CN1CCN(CC/C=C2/c3ccccc3Sc3ccc(S(=O)(=O)N(C)C)cc32)CC1
IC50 (HTR2C; ligand displacement, radioligand): 2.8 µM

CC[C@H](C)[C@H](NC(=O)[C@H](CCCNC(=N)N)NC(=O)[C@H](CC(C)C)NC(=O)[C@@H](N)Cc1ccccc1)C(=O)N[C@@H](CCCNC(=N)N)C(=O)N1CCC[C@H]1C(=O)N[C@@H](CCCCN)C(=O)O
IC50 (B2 bradykinin receptor (BDKRB2, Homo sapiens, UniProt P30411); ligand displacement, radioligand): 0.14 µM

OCC(S)CS (stereo not shown)
IC50 (blaNDM-1; enzyme activity, inhibitor, fluorescence): 4.21 µM

CC(C)[C@H](NC(=O)[C@@H](NC(=O)[C@H](CCC(=O)O)NC(=O)[C@@H](NC(=O)[C@H](Cc1ccccc1)NC(=O)[C@H](C)NC(=O)[C@H](CO)NC(=O)[C@@H](NC(=O)[C@@H](N)CO)[C@@H](C)O)C(C)C)[C@@H](C)O)C(=O)O
IC50 (HLA class I histocompatibility antigen, B alpha chain; ligand displacement, radioligand): 8.86 µM

OCCN(CCO)c1nc(N2CCCCC2)c2nc(N(CCO)CCO)nc(N3CCCCC3)c2n1
IC50 (blaNDM-1; enzyme activity, inhibitor): > 10 µM

O=C(O)c1ccccn1
IC50 (blaNDM-1; enzyme activity, inhibitor, fluorescence): 84 µM

Cc1c2ccncc2c(C)c2c1[nH]c1ccccc12
IC50 (blaNDM-1; enzyme activity, inhibitor): > 30 µM

CC[C@H](C)[C@H](NC(=O)[C@@H]1CCCN1C(=O)[C@@H](NC(=O)[C@H](CC(C)C)NC(=O)[C@H](CCC(N)=O)NC(=O)[C@H](Cc1ccccc1)NC(=O)[C@H](C)NC(=O)[C@@H](N)CCCCN)[C@@H](C)O)C(=O)N[C@@H](C)C(=O)N[C@H](C(=O)O)C(C)C
IC50 (HLA class I histocompatibility antigen, B alpha chain; ligand displacement, radioligand): 8.6 µM

CN(Cc1ccccc1)C(=O)Oc1nsnc1N1CCCCC1
IC50 (Fatty-acid amide hydrolase 1 (FAAH, Homo sapiens, UniProt O00519); enzyme activity, inhibitor; cell membranes): 0.0631 µM

Ic1ccccc1CN[C@@H]1C2CCN(CC2)[C@@H]1C(c1ccccc1)c1ccccc1 (racemic)
IC50 (Substance-P receptor (TACR1, Homo sapiens, UniProt P25103); ligand displacement, radioligand): 0.00262 µM
